Results: ChEMBL document CHEMBL1147105, “In vitro and in vivo activities of PD 0305970 and PD 0326448, new bacterial gyrase/topoisomerase inhibitors with potent antibacterial activities versus multidrug-resistant gram-positive and fastidious organism groups” (2007)
≈ marks a conversion by molar mass, not a printed value.

What was measured:
Enterococcus faecalis [1] = experiment: Antibacterial activity against VanB-resistant Enterococcus faecalis; type: functional
How it was run: (§1)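 Broth microdilution MIC per CLSI guidelines, incubated at 35°C. Cation-adjusted Mueller-Hinton broth for nonfastidious organisms and staphylococci. Streptococci tested in the same broth with 3% lysed horse blood. Anaerobes tested in supplemented Brucella broth inside an anaerobe chamber (5% CO2, 5% H2, 90% N2), read after 48 h. Strains were mainly recent clinical isolates with confirmed identity.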

Enterococcus faecium [2] = experiment: Antibacterial activity against Enterococcus faecium; type: functional; how it was run: as §1
Enterococcus faecium [3] = experiment: Antibacterial activity against VanB-resistant Enterococcus faecium; type: functional; how it was run: as §1
Listeria monocytogenes = experiment: Antibacterial activity against Listeria monocytogenes; type: functional
How it was run: (§2)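 Broth microdilution MIC following CLSI guidelines, in cation-adjusted Mueller-Hinton broth containing 3% lysed horse blood, incubated at 35°C. Clinical isolates with identity confirmed. Reported as MIC range, MIC50 and MIC90.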

Legionella pneumophila = experiment: Antibacterial activity against Legionella pneumophila; type: functional
How it was run: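 Broth microdilution MIC per CLSI guidelines, run in buffered yeast extract α-ketoglutarate broth at 35°C and read after 48 h.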

Moraxella catarrhalis = experiment: Antibacterial activity against beta-lactamase positive Moraxella catarrhalis; type: functional
Citrobacter freundii = experiment: Antibacterial activity against Citrobacter freundii; type: functional
How it was run: (§3)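 Broth microdilution MIC following CLSI guidelines, in cation-adjusted Mueller-Hinton broth, incubated at 35°C. Recent clinical isolates and reference strains, with identity confirmed by automated and standard microbiological methods. Results reported as MIC range, MIC50 and MIC90.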

Klebsiella aerogenes = experiment: Antibacterial activity against Enterobacter aerogenes; type: functional; how it was run: as §3
Klebsiella oxytoca = experiment: Antibacterial activity against Klebsiella oxytoca; type: functional; how it was run: as §3
Klebsiella pneumoniae = experiment: Antibacterial activity against beta-lactamase positive Klebsiella pneumoniae; type: functional
How it was run: (§4)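 MIC by CLSI broth microdilution for nonfastidious organisms, in cation-adjusted Mueller-Hinton broth incubated at 35°C.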

Salmonella typhimurium = experiment: Antibacterial activity against Salmonella enterica serovar Typhimurium; type: functional, Salmonella enterica subsp. enterica serovar Typhimurium; how it was run: as §3
Shigella flexneri = experiment: Antibacterial activity against Shigella flexneri; type: functional; how it was run: as §3
[4] = test system: Stenotrophomonas maltophilia; experiment: Antibacterial activity against Stenotrophomonas maltophilia; type: functional; how it was run: as §3
[5] = test system: Peptoniphilus asaccharolyticus; experiment: Antibacterial activity against Peptostreptococcus asaccharolyticus; type: functional
How it was run: (§5)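 Anaerobic broth microdilution MIC following CLSI guidelines, in supplemented Brucella broth. Run in an anaerobe chamber under 5% CO2, 5% H2 and 90% N2 at 35°C, and read after 48 h. Reported as MIC range, MIC50 and MIC90.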

Finegoldia magna = experiment: Antibacterial activity against Peptostreptococcus magnus; type: functional; how it was run: as §5
[6] = test system: Bacteroides thetaiotaomicron; experiment: Antibacterial activity against Bacteroides thetaiotaomicron; type: functional; how it was run: as §5
Staphylococcus aureus = experiment: Antibacterial activity against vancomycin-intermediate Staphylococcus aureus; type: functional; how it was run: as §1
[7] = test system: Staphylococcus epidermidis; experiment: Antibacterial activity against oxacillin-susceptible Staphylococcus epidermidis; type: functional; how it was run: as §4
Alloiococcus otitis = experiment: Antibacterial activity against Alloiococcus otitidis; type: functional
How it was run: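 MIC by broth microdilution following CLSI guidelines, in cation-adjusted Mueller-Hinton broth with 3% lysed horse blood. Incubated at 35°C and read after 48 h. Reported as MIC range, MIC50 and MIC90.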

Streptococcus agalactiae = experiment: Antibacterial activity against Streptococcus agalactiae; type: functional; how it was run: as §2
Streptococcus equinus = experiment: Antibacterial activity against Streptococcus bovis; type: functional
How it was run: (§6)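 Broth microdilution MIC following CLSI guidelines, in cation-adjusted Mueller-Hinton broth with 3% lysed horse blood. Plates incubated at 35°C. Clinical isolates and reference strains, with identity confirmed by standard microbiological methods.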

Streptococcus sanguinis = experiment: Antibacterial activity against Streptococcus sanguis; type: functional; how it was run: as §6
Streptococcus pneumoniae [8] = experiment: Antibacterial activity against penicillin-susceptible Streptococcus pneumoniae; type: functional; how it was run: as §1
Streptococcus pneumoniae [9] = experiment: Antibacterial activity against penicillin-resistant Streptococcus pneumoniae; type: functional; how it was run: as §1
Streptococcus pneumoniae [10] = experiment: Antibacterial activity against levofloxacin-resistant Streptococcus pneumoniae; type: functional; how it was run: as §1
Enterococcus faecalis [11] = experiment: Antibacterial activity against VanA-resistant Enterococcus faecalis; type: functional; how it was run: as §1
Anaerococcus prevotii = experiment: Antibacterial activity against Peptostreptococcus prevotii; type: functional; how it was run: as §5
Prevotella corporis = experiment: Antibacterial activity against Prevotella corporis; type: functional; how it was run: as §5
[12] = test system: Prevotella melaninogenica; experiment: Antibacterial activity against Prevotella melaninogenica; type: functional; how it was run: as §5
Hoylesella oralis = experiment: Antibacterial activity against Prevotella oralis; type: functional; how it was run: as §5
Neisseria meningitidis = experiment: Antibacterial activity against Neisseria meningitidis; type: functional
How it was run: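 MIC by broth microdilution in gonococcal broth, incubated at 35°C in 5% CO2. Reported as MIC range, MIC50 and MIC90.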

Streptococcus viridans = experiment: Antibacterial activity against Streptococcus viridans; type: functional; how it was run: as §6
[13] = test system: Parabacteroides distasonis; experiment: Antimicrobial activity against Bacteroides distasonis; type: functional
How it was run: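 Anaerobic broth microdilution MIC following CLSI guidelines, in supplemented Brucella broth. Incubated at 35°C in a chamber under 5% CO2, 5% H2 and 90% N2. Read after 48 h.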

Cc1c(N2CC[C@@H]([C@H](C)N)C2)c(F)cc2c(=O)[nH]c(=O)n(C3CC3)c12
MIC50 (Enterococcus faecalis [1]): 0.25 µg/mL (≈ 0.722 µM) | MIC90 (Enterococcus faecalis [1]): 0.5 µg/mL (≈ 1.44 µM) | MIC50 (Enterococcus faecium [2]): 1 µg/mL (≈ 2.89 µM) | MIC90 (Enterococcus faecium [2]): 4 µg/mL (≈ 11.5 µM) | MIC (Enterococcus faecium [3]): 1 µg/mL (≈ 2.89 µM) | MIC50 (Listeria monocytogenes): 0.25 µg/mL (≈ 0.722 µM) | MIC90 (Listeria monocytogenes): 0.25 µg/mL (≈ 0.722 µM) | MIC50 (Legionella pneumophila): 0.5 µg/mL (≈ 1.44 µM) | MIC90 (Legionella pneumophila): 0.5 µg/mL (≈ 1.44 µM) | MIC50 (Moraxella catarrhalis): 0.5 µg/mL (≈ 1.44 µM) | MIC90 (Moraxella catarrhalis): 0.5 µg/mL (≈ 1.44 µM) | MIC50 (Citrobacter freundii): 8 µg/mL (≈ 23.1 µM) | MIC90 (Citrobacter freundii): > 64 µg/mL | MIC50 (Klebsiella aerogenes): 8 µg/mL (≈ 23.1 µM) | MIC90 (Klebsiella aerogenes): 64 µg/mL (≈ 185 µM) | MIC50 (Klebsiella oxytoca): 2 µg/mL (≈ 5.77 µM) | MIC90 (Klebsiella oxytoca): 16 µg/mL (≈ 46.2 µM) | MIC50 (Klebsiella pneumoniae): 8 µg/mL (≈ 23.1 µM) | MIC90 (Klebsiella pneumoniae): 64 µg/mL (≈ 185 µM) | MIC50 (Salmonella typhimurium): 2 µg/mL (≈ 5.77 µM) | MIC90 (Salmonella typhimurium): 4 µg/mL (≈ 11.5 µM) | MIC50 (Shigella flexneri): 2 µg/mL (≈ 5.77 µM) | MIC90 (Shigella flexneri): 4 µg/mL (≈ 11.5 µM) | MIC50 [4]: 32 µg/mL (≈ 92.4 µM) | MIC90 [4]: 64 µg/mL (≈ 185 µM) | MIC [5]: 0.06 µg/mL (≈ 0.173 µM) | MIC (Finegoldia magna): 0.06 µg/mL (≈ 0.173 µM) | MIC50 [6]: 16 µg/mL (≈ 46.2 µM) | MIC90 [6]: 32 µg/mL (≈ 92.4 µM) | MIC (Staphylococcus aureus): 0.25 µg/mL (≈ 0.722 µM) | MIC [7]: 0.125 µg/mL (≈ 0.361 µM) | MIC50 (Alloiococcus otitis): 0.008 µg/mL (≈ 0.0231 µM) | MIC90 (Alloiococcus otitis): 0.008 µg/mL (≈ 0.0231 µM) | MIC50 (Streptococcus agalactiae): 0.015 µg/mL (≈ 0.0433 µM) | MIC90 (Streptococcus agalactiae): 0.03 µg/mL (≈ 0.0866 µM) | MIC50 (Streptococcus equinus): 0.06 µg/mL (≈ 0.173 µM) | MIC90 (Streptococcus equinus): 0.06 µg/mL (≈ 0.173 µM) | MIC50 (Streptococcus sanguinis): 0.03 µg/mL (≈ 0.0866 µM) | MIC90 (Streptococcus sanguinis): 0.06 µg/mL (≈ 0.173 µM) | MIC50 (Streptococcus pneumoniae [8]): 0.03 µg/mL (≈ 0.0866 µM) | MIC90 (Streptococcus pneumoniae [8]): 0.06 µg/mL (≈ 0.173 µM) | MIC50 (Streptococcus pneumoniae [9]): 0.03 µg/mL (≈ 0.0866 µM) | MIC90 (Streptococcus pneumoniae [9]): 0.06 µg/mL (≈ 0.173 µM) | MIC50 (Streptococcus pneumoniae [10]): 0.06 µg/mL (≈ 0.173 µM) | MIC90 (Streptococcus pneumoniae [10]): 0.06 µg/mL (≈ 0.173 µM) | MIC (Enterococcus faecalis [11]): 0.25 µg/mL (≈ 0.722 µM) | MIC (Anaerococcus prevotii): 0.06 µg/mL (≈ 0.173 µM) | MIC50 (Prevotella corporis): 0.5 µg/mL (≈ 1.44 µM) | MIC90 (Prevotella corporis): 2 µg/mL (≈ 5.77 µM) | MIC50 [12]: 0.5 µg/mL (≈ 1.44 µM) | MIC90 [12]: 2 µg/mL (≈ 5.77 µM) | MIC50 (Hoylesella oralis): 0.5 µg/mL (≈ 1.44 µM) | MIC90 (Hoylesella oralis): 2 µg/mL (≈ 5.77 µM) | MIC50 (Neisseria meningitidis): 0.5 µg/mL (≈ 1.44 µM) | MIC90 (Neisseria meningitidis): 1 µg/mL (≈ 2.89 µM) | MIC50 (Streptococcus viridans): 0.03 µg/mL (≈ 0.0866 µM) | MIC90 (Streptococcus viridans): 0.06 µg/mL (≈ 0.173 µM) | MIC50 [13]: 16 µg/mL (≈ 46.2 µM) | MIC90 [13]: 32 µg/mL (≈ 92.4 µM)
